# Where “and” joins values, the source holds several entries; their conditions need not be identical. Equal values may be shown once. Where a SMILES comes first, the peptide text is derived from it. The star is where a group is joined. Cbz = O=C(OCc1ccccc1)*
# Key:
# [1] = tested on: CRISPR-Cas9 knock-in HeLa cells harboring R155H VCP expressing GFP-TDP-4FL; experiment: Flow cytometry of GFP-TDP-4FL clearance, R155H knock-in HeLa; type: cell-based
# [2] = tested on: WT HeLa cells expressing GFP-TDP-4FL; experiment: Flow cytometry of GFP-TDP-4FL clearance, wild-type HeLa; type: cell-based
# [3] = tested on: CRISPR-Cas9 knock-in HeLa cells harboring A232E VCP expressing GFP-TDP-4FL; experiment: Flow cytometry of GFP-TDP-4FL clearance, A232E knock-in HeLa; type: cell-based
# [4] = tested on: HeLa cells expressing myc-TDP-4FL; experiment: Sequential extraction and immunoblot of soluble and insoluble TDP-4FL; type: cell-based
# [5] = tested on: R155H/R155H mouse model of MSP; conditions: cited from earlier work
# drosophila model of MSP = conditions: cited from earlier work
# [6] = tested on: HeLa cells expressing TDP-4FL; experiment: Confocal immunofluorescence of intranuclear TDP-4FL inclusion morphology; type: cell-based
# [7] = tested on: HeLa cells expressing myc-TDP-43; experiment: Immunofluorescence and immunoblot of myc-TDP-43 under proteasome inhibition; type: cell-based
# How it was run: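 For imaging, cells were fixed in 4% paraformaldehyde, permeabilised with 0.1% Triton X-100, stained with anti-myc and DAPI, and imaged by confocal microscopy. For blots, RIPA-soluble and urea-soluble fractions were separated at 100,000 x g, and 25-40 µg protein was immunoblotted with GAPDH as loading control.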
# [8] = tested on: HeLa cells expressing myc-TDP-4FL; experiment: Anti-myc immunoprecipitation of insoluble TDP-4FL, ubiquitin immunoblot; type: cell-based; conditions: MG132 treatment, immunoprecipitation of insoluble fraction
# How it was run: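 Sequential extraction: RIPA, then 100,000 x g for 30 min at 4°C, then urea/thiourea/CHAPS buffer. The urea-soluble fraction was diluted in TBST containing 100 mM NEM and 5 mM EDTA and incubated overnight at 4°C with anti-c-Myc magnetic beads. Elution was in Laemmli buffer with 0.5 mM DTT, 10 min at 99°C, followed by immunoblotting with IR-dye detection.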
# recombinant WT VCP [9] = target: T1, recombinant WT VCP (Mus musculus, UniProt Q01853); experiment: MESG-PNP; type: biochemical; conditions: for increase in kcat: 25 μM activator compared with DMSO; for kcat (nmol Pi / nmol VCP / s) (95% CI): WT VCP with 25 μM compound
# How it was run: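 EnzCheck (MESG-PNP) phosphate-release assay: 50 nM recombinant VCP in ATPase buffer with 2% DMSO, 25 µM compound or DMSO, and various ATP concentrations. Absorbance at 360 nm followed for >15 min at 25°C. Phosphate was quantified from an on-plate standard curve. Initial velocities came from linear fits and were fitted to Michaelis-Menten with asymmetric profile-likelihood 95% CI.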
# VCP (E578Q) = VCP (E578Q) (Mus musculus, UniProt Q01853, E578Q); experiment: ATPase activity of VCP with D2 Walker B mutation; type: biochemical; conditions: 25 μM activator vs DMSO
# recombinant WT VCP [10] = target: T1, recombinant WT VCP; type: biochemical; conditions: for maximal increase of VCP activity / Maximum % Activity (95% CI): WT VCP; for maximal increase of VCP activity: increase over baseline; for Maximum % Activity (95% CI): 50 nM VCP, 62.5 μM ATP, Kinase-Glo; for recombinant WT VCP ATPase activity (in words): luciferase-based Kinase-Glo assay
# How it was run: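 Titration of activator concentrations against 50 nM His-tagged recombinant VCP, no cofactors, with 62.5 µM ATP. Buffer: 25 mM HEPES pH 7.5, 100 mM NaCl, 10 mM MgCl2, 2% DMSO. Incubated 1 h at 25°C, then 20 min with Kinase-Glo reagent at room temperature, read by luminescence. Fitted to a 3-parameter dose curve with profile-likelihood 95% CI; n=3 with 3 technical replicates.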
# [11] = target: N-ethylmaleimide-sensitive factor (NSF) (Homo sapiens, UniProt P46459); experiment: ATPase activity of recombinant NSF; type: biochemical; conditions: 25 μM activator, 50 nM NSF, 62.5 μM ATP
# WT VCP + Ufd1/Nploc4 = WT VCP + Ufd1/Nploc4 (Mus musculus, UniProt Q01853); experiment: Kinase-Glo ATPase assay of recombinant VCP with UFD1/NPLOC4 cofactors; type: biochemical; conditions: for Maximum % Activity (95% CI) / EC50: WT VCP + Ufd1/Nploc4, 50 nM each, 62.5 μM ATP; for EC50: read-out: EC50 (μM) (95% CI)
# How it was run: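 50 nM His-tagged recombinant VCP was mixed with 50 nM co-purified UFD1/NPLOC4 complex (1:1 molar) in 25 mM HEPES pH 7.5, 100 mM NaCl, 10 mM MgCl2, 2% DMSO. Added 62.5 µM ATP and a range of activator concentrations, then incubated 1 h at 25°C. ATP remaining was read by Kinase-Glo luminescence after 20 min at room temperature. 3-parameter dose-curve fit with profile-likelihood 95% CI; n=3, 3 technical replicates.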
# ND1L (aa1–481) VCP = ND1L (aa1–481) VCP (Homo sapiens, UniProt P55072); experiment: ATPase activity of truncated ND1L VCP; type: biochemical; conditions: 25 μM compound vs DMSO
# luciferase = experiment: Luciferase counter-screen: Kinase-Glo without recombinant VCP; type: biochemical; conditions: 62.5 μM ATP, increasing compound, no VCP
# LD2 (aa442–806) VCP = LD2 (aa442–806) VCP (Homo sapiens, UniProt P55072); experiment: ATPase activity of truncated LD2 VCP; type: biochemical; conditions: 25 μM compound vs DMSO
# [12] = CB5083 + CHX 6 hours after 3 hours MG132
# [13] = 5μM UP109 + CHX 4 hours after MG132, vs CHX only
# Sequence of WT VCP + Ufd1/Nploc4 (Q01853 whole entry): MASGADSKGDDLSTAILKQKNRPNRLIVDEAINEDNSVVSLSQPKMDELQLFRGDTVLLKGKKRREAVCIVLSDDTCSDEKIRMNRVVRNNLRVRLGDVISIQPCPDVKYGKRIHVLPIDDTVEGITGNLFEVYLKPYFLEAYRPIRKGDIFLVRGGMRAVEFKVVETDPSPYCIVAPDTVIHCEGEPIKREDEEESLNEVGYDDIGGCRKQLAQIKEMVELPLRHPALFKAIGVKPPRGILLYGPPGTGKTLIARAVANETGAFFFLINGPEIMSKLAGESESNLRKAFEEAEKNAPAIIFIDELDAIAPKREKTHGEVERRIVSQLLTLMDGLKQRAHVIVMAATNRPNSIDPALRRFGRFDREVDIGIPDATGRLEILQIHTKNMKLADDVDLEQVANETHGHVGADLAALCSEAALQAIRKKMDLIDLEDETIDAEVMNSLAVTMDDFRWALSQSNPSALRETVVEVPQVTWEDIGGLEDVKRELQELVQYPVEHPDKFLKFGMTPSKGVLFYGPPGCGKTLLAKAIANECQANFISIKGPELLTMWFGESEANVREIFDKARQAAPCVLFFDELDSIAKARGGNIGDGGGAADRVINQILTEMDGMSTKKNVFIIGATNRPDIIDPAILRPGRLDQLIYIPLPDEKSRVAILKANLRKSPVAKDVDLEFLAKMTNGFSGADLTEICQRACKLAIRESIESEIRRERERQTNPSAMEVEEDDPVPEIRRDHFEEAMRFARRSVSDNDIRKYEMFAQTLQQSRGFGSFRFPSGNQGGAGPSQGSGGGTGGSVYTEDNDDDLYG
# Sequence of WT VCP + Ufd1/Nploc4 (Q92890 whole entry partner): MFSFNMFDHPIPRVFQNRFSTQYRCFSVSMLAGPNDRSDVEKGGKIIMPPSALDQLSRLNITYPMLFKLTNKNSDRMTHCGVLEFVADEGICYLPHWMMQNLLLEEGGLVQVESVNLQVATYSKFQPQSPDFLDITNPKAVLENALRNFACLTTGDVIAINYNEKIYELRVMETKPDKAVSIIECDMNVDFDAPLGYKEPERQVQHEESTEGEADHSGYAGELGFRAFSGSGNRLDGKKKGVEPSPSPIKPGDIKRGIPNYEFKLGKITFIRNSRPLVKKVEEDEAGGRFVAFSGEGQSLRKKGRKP
# Sequence of WT VCP + Ufd1/Nploc4 (Q8TAT6 whole entry partner): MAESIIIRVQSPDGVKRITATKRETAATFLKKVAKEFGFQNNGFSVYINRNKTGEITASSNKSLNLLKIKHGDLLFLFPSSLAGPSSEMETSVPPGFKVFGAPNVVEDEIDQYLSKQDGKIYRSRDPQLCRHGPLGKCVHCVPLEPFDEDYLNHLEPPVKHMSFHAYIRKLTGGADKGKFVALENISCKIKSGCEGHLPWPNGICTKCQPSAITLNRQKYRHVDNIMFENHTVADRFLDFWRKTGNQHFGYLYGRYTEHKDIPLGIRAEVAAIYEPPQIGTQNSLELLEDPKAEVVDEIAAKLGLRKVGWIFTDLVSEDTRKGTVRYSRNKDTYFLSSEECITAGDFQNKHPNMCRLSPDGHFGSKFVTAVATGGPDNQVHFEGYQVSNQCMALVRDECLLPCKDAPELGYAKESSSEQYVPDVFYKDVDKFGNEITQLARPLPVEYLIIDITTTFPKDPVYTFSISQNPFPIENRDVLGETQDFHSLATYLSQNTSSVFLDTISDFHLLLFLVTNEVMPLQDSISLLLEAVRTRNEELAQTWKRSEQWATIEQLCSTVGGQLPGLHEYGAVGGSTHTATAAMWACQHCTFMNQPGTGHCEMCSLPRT
# T1 sequence (Q01853 whole entry): as the sequence (Q01853 whole entry) above
# Sequence of LD2 (aa442–806) VCP (P55072 442-806): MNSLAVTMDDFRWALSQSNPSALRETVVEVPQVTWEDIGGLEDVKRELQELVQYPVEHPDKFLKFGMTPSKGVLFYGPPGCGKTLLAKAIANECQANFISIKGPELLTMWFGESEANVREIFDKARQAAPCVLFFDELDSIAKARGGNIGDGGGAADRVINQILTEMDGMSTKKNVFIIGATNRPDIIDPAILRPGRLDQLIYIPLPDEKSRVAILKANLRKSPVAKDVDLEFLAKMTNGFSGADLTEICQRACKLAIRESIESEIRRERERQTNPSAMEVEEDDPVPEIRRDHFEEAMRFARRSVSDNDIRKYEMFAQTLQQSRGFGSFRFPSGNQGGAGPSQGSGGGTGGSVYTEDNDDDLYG
# Sequence of N-ethylmaleimide-sensitive factor (NSF) (P46459 whole entry): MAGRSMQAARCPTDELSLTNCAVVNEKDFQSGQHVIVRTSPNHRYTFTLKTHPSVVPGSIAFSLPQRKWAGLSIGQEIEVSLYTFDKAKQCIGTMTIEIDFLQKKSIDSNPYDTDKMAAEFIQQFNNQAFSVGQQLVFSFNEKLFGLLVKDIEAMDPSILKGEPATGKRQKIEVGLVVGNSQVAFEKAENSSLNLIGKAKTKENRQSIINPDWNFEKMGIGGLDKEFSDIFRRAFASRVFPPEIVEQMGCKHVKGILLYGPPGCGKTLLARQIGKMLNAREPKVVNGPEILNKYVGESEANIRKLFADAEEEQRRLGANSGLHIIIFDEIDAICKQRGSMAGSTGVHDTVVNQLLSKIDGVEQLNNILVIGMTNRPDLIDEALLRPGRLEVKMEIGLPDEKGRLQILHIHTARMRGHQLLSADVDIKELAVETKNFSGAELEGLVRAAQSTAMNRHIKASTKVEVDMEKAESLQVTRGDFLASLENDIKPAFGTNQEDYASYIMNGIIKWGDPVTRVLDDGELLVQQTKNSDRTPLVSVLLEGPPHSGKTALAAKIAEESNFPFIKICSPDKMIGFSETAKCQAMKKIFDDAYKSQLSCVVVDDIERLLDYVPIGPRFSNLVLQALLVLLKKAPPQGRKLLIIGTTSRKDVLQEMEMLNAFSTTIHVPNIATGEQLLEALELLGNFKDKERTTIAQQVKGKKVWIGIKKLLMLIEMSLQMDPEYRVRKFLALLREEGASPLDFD
# Sequence of ND1L (aa1–481) VCP (P55072 1-481): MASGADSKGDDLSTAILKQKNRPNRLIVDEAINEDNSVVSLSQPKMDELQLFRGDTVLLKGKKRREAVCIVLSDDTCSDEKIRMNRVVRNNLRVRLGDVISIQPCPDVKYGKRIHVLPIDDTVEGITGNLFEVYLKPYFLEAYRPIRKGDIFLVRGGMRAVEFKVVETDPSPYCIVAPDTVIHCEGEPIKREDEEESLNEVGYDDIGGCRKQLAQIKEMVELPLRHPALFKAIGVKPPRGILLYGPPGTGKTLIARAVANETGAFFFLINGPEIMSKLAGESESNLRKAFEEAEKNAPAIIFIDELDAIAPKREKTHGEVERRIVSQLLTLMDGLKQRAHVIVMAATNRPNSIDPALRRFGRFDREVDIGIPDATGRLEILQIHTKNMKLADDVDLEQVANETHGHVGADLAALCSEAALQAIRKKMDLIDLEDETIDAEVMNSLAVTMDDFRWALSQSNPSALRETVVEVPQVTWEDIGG
# Sequence of VCP (E578Q) (Q01853 whole entry E578Q): as the sequence (Q01853 whole entry) above, with E578Q counted along it
structure (smiles),measurement,setting,value
Cc1cc2c(C(N)=O)cccc2n1-c1nc2c(c(NCc3ccccc3)n1)COCC2 [CB5083],integrated fluorescence intensity (GFP-TDP-4FL),[1]; [12],greater integrated fluorescence intensity compared to CHX only treatment
same,integrated fluorescence intensity (GFP-TDP-4FL),"[2]; WT cells, CB5083 + CHX 6 hours after 3 hours MG132",significantly higher than CHX only treatment
same,integrated fluorescence intensity (GFP-TDP-4FL),[3]; [12],greater integrated fluorescence intensity compared to CHX only treatment
same,insoluble TDP-4FL protein,[4]; [12],residual amounts of insoluble TDP-4FL protein
same,soluble TDP-4FL protein,[4]; [12],significant decrease in soluble TDP-4FL protein
same,markers of muscle pathology,[5],improved markers of muscle pathology
same,altered mitochondrial morphology caused by VCP variants,drosophila model of MSP,reversed
same,TDP-4FL aggregate morphology,[6]; [12],residual irregularly shaped intranuclear TDP-4FL aggregates
CC(C)C[C@@H](C=O)NC(=O)[C@H](CC(C)C)NC(=O)[C@H](CC(C)C)NC(=O)OCc1ccccc1 [MG132] (Cbz-Leu-Leu-Leu-aldehyde),TDP-43 nuclear morphology,[7]; 4μM MG132,formation of coarse nuclear punctae
same,insoluble TDP-43 protein,"[7]; 4μM MG132 for 0, 3, or 6 hours",increase in insoluble TDP-43 protein
same,soluble TDP-43 protein,"[7]; 4μM MG132 for 0, 3, or 6 hours",reduction in soluble TDP-43 protein
same,ubiquitination of insoluble myc-TDP-4FL,[8],ubiquitination of TDP-4FL protein
same,insoluble TDP-4FL,"[4]; 4μM MG132 for 0, 3, or 6 hours",increase in insoluble TDP-4FL
same,soluble TDP-4FL,"[4]; 4μM MG132 for 0, 3, or 6 hours",decrease in soluble TDP-4FL
same,TDP-4FL inclusion morphology,"[6]; 4μM MG132, 3 or 6 hours","coalesced into larger, irregularly shaped aggregates"
O=C(CSc1nc2ccccc2c(=O)n1NC(=O)c1ccccc1)c1ccc(Cl)cc1 [UP12],increase in kcat,recombinant WT VCP [9],about 25%
same,kcat (nmol Pi / nmol VCP / s) (95% CI),recombinant WT VCP [9],"0.309 nmol Pi / nmol VCP / s and 0.309 (0.269, 0.356) nmol Pi / nmol VCP / s"
same,"ATPase activity of VCP E578Q (inactive D2, active D1)",VCP (E578Q),"seemed to increase ATPase activity, though not significantly"
same,maximal increase of VCP activity,recombinant WT VCP [10],39%
same,Maximum % Activity (95% CI),recombinant WT VCP [10],"139.0 (131.9, 149.0) %"
same,recombinant WT VCP ATPase activity (in words),recombinant WT VCP [10],significantly increased recombinant WT VCP ATPase activity
same,NSF ATPase activity compared to DMSO,[11],No compound significantly increased ATPase activity
same,Maximum % Activity (95% CI),WT VCP + Ufd1/Nploc4,"124.6 (119.8, 130.2) %"
same,EC50,WT VCP + Ufd1/Nploc4,0.648 µM
same,ATPase activity of ND1L construct,ND1L (aa1–481) VCP,only compound to increase ATPase activity
same,luciferase activity inhibition,luciferase,did not inhibit luciferase activity
same,ATPase activity of LD2 construct,LD2 (aa442–806) VCP,significantly increased ATPase activity
COCCNC(=O)NC(=O)COC(=O)c1cc([N+](=O)[O-])ccc1Sc1nc(C)cs1 [UP109],integrated fluorescence intensity (GFP-TDP-4FL),[1]; 5μM UP109 + CHX vs CHX only,significantly decreased integrated fluorescence intensity
same,integrated fluorescence intensity (GFP-TDP-4FL),"[2]; 5μM UP109 + CHX 4 hours after 17 hours MG132, vs CHX only",significantly decreased
same,integrated fluorescence intensity (GFP-TDP-4FL),[2]; 20μM UP109 + CHX 4 hours after 17 hours MG132,further reduced
same,increase in kcat,recombinant WT VCP [9],100%
same,kcat (nmol Pi / nmol VCP / s) (95% CI),recombinant WT VCP [9],"0.489 nmol Pi / nmol VCP / s and 0.489 (0.459, 0.520) nmol Pi / nmol VCP / s"
same,"ATPase activity of VCP E578Q (inactive D2, active D1)",VCP (E578Q),"decreased ATPase activity, though less than UP158 and UP163 and not significantly"
same,maximal increase of VCP activity,recombinant WT VCP [10],97%
same,Maximum % Activity (95% CI),recombinant WT VCP [10],"197.4 (189.8, 206.1) %"
same,recombinant WT VCP ATPase activity (in words),recombinant WT VCP [10],significantly increased recombinant WT VCP ATPase activity
same,integrated fluorescence intensity (GFP-TDP-4FL),[3]; 5μM UP109 + CHX vs CHX only,significantly decreased integrated fluorescence intensity
same,NSF ATPase activity compared to DMSO,[11],No compound significantly increased ATPase activity
same,Maximum % Activity (95% CI),WT VCP + Ufd1/Nploc4,"175.3 (164.6, 188.0) %"
same,EC50,WT VCP + Ufd1/Nploc4,13.4 µM
same,insoluble TDP-4FL levels,[4]; [13],significant decrease in insoluble TDP-4FL levels
same,soluble TDP-4FL levels,[4]; [13],increase in soluble TDP-4FL levels
same,ATPase activity of ND1L construct,ND1L (aa1–481) VCP,did not inhibit the ATPase activity
same,luciferase activity inhibition,luciferase,did not inhibit luciferase activity
same,TDP-4FL aggregate morphology,[6]; 5μM UP109 + CHX 4 hours after MG132,appeared to be smaller and in some cases revert to small anisosomes
same,ATPase activity of LD2 construct,LD2 (aa442–806) VCP,significantly increased ATPase activity
Clc1ccc2[nH]c3c(N4CCC5(CC4)OCCO5)ncnc3c2c1 [UP158],increase in kcat,recombinant WT VCP [9],more than 50%
same,kcat (nmol Pi / nmol VCP / s) (95% CI),recombinant WT VCP [9],"0.356 nmol Pi / nmol VCP / s and 0.356 (0.320, 0.396) nmol Pi / nmol VCP / s"
same,"ATPase activity of VCP E578Q (inactive D2, active D1)",VCP (E578Q),significantly decreased ATPase activity
same,maximal increase of VCP activity,recombinant WT VCP [10],50%
same,Maximum % Activity (95% CI),recombinant WT VCP [10],"150.3 (146.6, 154.3) %"
same,recombinant WT VCP ATPase activity (in words),recombinant WT VCP [10],significantly increased recombinant WT VCP ATPase activity
same,NSF ATPase activity compared to DMSO,[11],No compound significantly increased ATPase activity
same,Maximum % Activity (95% CI),WT VCP + Ufd1/Nploc4,"152.1 (143.2, 164.4) %"
same,EC50,WT VCP + Ufd1/Nploc4,14.3 µM
same,ATPase activity of ND1L construct,ND1L (aa1–481) VCP,did not inhibit the ATPase activity
same,luciferase activity inhibition,luciferase,did not inhibit luciferase activity
same,ATPase activity of LD2 construct,LD2 (aa442–806) VCP,significantly increased ATPase activity
O=C(OCCN(C1=NS(=O)(=O)c2ccccc21)c1ccc(Cl)cc1)c1ccco1 [UP163],increase in kcat,recombinant WT VCP [9],more than 50%
same,kcat (nmol Pi / nmol VCP / s) (95% CI),recombinant WT VCP [9],"0.366 nmol Pi / nmol VCP / s and 0.366 (0.335, 0.401) nmol Pi / nmol VCP / s"
same,"ATPase activity of VCP E578Q (inactive D2, active D1)",VCP (E578Q),significantly decreased ATPase activity
same,maximal increase of VCP activity,recombinant WT VCP [10],104%
same,Maximum % Activity (95% CI),recombinant WT VCP [10],"204.0 (189.2, 223.3) %"
same,recombinant WT VCP ATPase activity (in words),recombinant WT VCP [10],significantly increased recombinant WT VCP ATPase activity
same,NSF ATPase activity compared to DMSO,[11],No compound significantly increased ATPase activity
same,Maximum % Activity (95% CI),WT VCP + Ufd1/Nploc4,"151.8 (144.7, 160.7) %"
same,EC50,WT VCP + Ufd1/Nploc4,8.9 µM
same,change in EC50 with UN compared to without UN,WT VCP + Ufd1/Nploc4; recombinant UN 1:1 molar ratio with VCP,no change in EC50
same,ATPase activity of ND1L construct,ND1L (aa1–481) VCP,did not inhibit the ATPase activity
same,luciferase activity inhibition,luciferase,did not inhibit luciferase activity
same,ATPase activity of LD2 construct,LD2 (aa442–806) VCP,significantly increased ATPase activity

# Source: PMC10055171 (bioRxiv, 2023)
